Each block holds one compound with its values, some of them ahead of it. Where no end group is shown, it is not given here.
Tests used:
[1] = test system: CXCL12-induced intracellular Ca^2+ mobilization in BCR-ABL expressing murine pro/pre B cells; assay: CXCL12-induced Ca2+ mobilization assay; type: cell-based, mouse
[2] = cited from earlier work
[3] = test system: CXCR4-tropic HIV-1; assay: X4-HIV-1 inhibition assay in TZM-bl reporter cells; type: cell-based; settings: for fold increase of antiviral (anti-HIV-1) activity over WSC02: ratio of IC50 values vs WSC02
[4] = test system: MC903-induced skin inflammation of ears of BALB/c mice; assay: Mouse model of atopic dermatitis; type: in vivo
[5] = test system: immune cell infiltration into BAL of BALB/c mice; assay: Mouse model of allergic airway hypereosinophilia; type: in vivo; settings: for effect on influx of macrophages into BAL: OVA-challenged mice
[6] = test system: mice; assay: Observation of visible or behavioral adverse effects in mice; type: in vivo, mouse; settings: administered topically onto the ears or intranasally into lungs of mice
[7] = test system: SupT1 migration towards a CXCL12 gradient; assay: Transwell cell migration assay; type: cell-based
Procedure, shortened: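 SupT1 cells (0.75 × 10^5) in RPMI with 0.1% BSA go into the upper chamber of a 5 μm polycarbonate transwell, with or without compound, and settle ~15 min. The lower chamber holds buffer with or without 100 ng/mL CXCL12 plus compound. After 4 h of migration at 37 °C (5% CO2), lower-chamber cells are counted by CellTiter-Glo and normalized to CXCL12-only. Mean ± SEM, n = 3; fold values compare IC50s.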

[8] = target: CXCR4 (Homo sapiens, UniProt P61073); assay: CXCR4 12G5 antibody competition assay on SupT1 cells; type: binding
[9] = test system: zebrafish embryos; assay: Toxicity in zebrafish embryos; type: in vivo
Procedure, shortened: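 Wild-type embryos dechorionated at 24 hpf with 1 mg/mL pronase in E3, then exposed 24 h in E3 containing peptide. Two independent assays per concentration, each on 10 × 3 embryos. Controls: PBS solvent diluted in E3 matching the highest-dose amount, and pleurocidin peptide NRC-03. Scored at 48 hpf by stereomicroscope: lysis/necrosis, delay/malformations, heart edema/reduced or absent circulation.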

[10] = 315 nmol/ear topically daily, day 11, mean ± SEM
[11] = 12.6 μmol/kg intranasal, 2 h before each OVA challenge, BAL on day 8, mean ± SEM
[12] = 16 μmol/kg intranasal, 2 h before each OVA challenge, BAL on day 8, mean ± SEM
[13] = 2.5 nmol/ear every two days, day 11 (disease inducer)
[14] = 20 nmol/ear topically daily, day 11, mean ± SEM

Chain of CXCR4 (P61073 whole entry): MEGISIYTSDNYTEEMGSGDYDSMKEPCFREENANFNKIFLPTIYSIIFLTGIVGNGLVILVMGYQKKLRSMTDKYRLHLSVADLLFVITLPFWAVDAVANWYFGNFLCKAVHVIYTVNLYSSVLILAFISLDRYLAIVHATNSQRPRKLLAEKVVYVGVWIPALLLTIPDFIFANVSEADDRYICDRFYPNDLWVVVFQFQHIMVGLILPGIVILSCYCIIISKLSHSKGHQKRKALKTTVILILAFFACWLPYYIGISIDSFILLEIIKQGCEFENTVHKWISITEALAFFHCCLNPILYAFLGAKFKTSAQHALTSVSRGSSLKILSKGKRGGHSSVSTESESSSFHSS

IC50 ([3]; Human immunodeficiency virus 1, TZM-bl, read-out: IC50±SEM X4-HIV-1): 0.012 ± 0.002 µM
Compound: c1cc(CN2CCCNCCNCCCNCC2)ccc1CN1CCCNCCNCCCNCC1 [AMD3100, Plerixafor]
effect on CXCL12-induced Ca2+ mobilization ([1]; 1 μmol/L compound): reduced Ca^2+ mobilization
effect on CXCL12-induced Ca2+ mobilization ([1]; 10 μmol/L compound): completely abrogated
stability towards plasma proteases [2]: resistant to plasma proteases
inhibition of MC903 induced ear thickness [4, 10]: 25 ± 7%
inhibition of disease score [4, 10]: 18 ± 6%
inhibition of recruitment of B cells into BAL [5, 11]: 47 ± 17%
inhibition of recruitment of T cells into BAL [5, 11]: 47 ± 15%
inhibition of recruitment of eosinophils into BAL [5, 11]: 56 ± 13%
inhibition of recruitment of neutrophils into BAL [5, 11]: 57 ± 14%
inhibition of recruitment of total cells into BAL [5, 11]: 41 ± 13%

Compound: CC[C@H](C)[C@H](N)C(=O)N[C@@H](CC(C)C)C(=O)N[C@@H](CCCNC(=N)N)C(=O)N[C@@H](Cc1c[nH]c2ccccc12)C(=O)N[C@@H](CO)C(=O)N[C@@H](CCCNC(=N)N)C(=O)N[C@@H](CCCCN)C(=O)N[C@@H](CC(C)C)C(=O)N1CCC[C@H]1C(=O)N[C@@H](CS)C(=O)N[C@H](C(=O)N[C@@H](CO)C(=O)O)C(C)C [JM#21]
visible or behavioral adverse effects [6]: did not observe visible or behavioral adverse effects
fold more efficient than WSC02 in blocking migration ([7]; vs WSC02): 33 fold
fold more efficient than EPI-X4 in blocking migration ([7]; vs wild type peptide EPI-X4): more than 1400 fold
inhibition of MC903-induced ear thickening ([4]; 400 nmol/ear topically daily, day 11, mean ± SEM): 88 ± 4%
IC50 [8]: 0.22 ± 0.02 µM
fold more active than AMD3100 in 12G5 competition ([8]; vs AMD3100): about 3 fold
fold more active than WSC02 in 12G5 competition ([8]; vs WSC02): ~2 fold
toxicity in zebrafish embryos (acute, developmental, cardiotoxicity) ([9]; exposure 24 h from 24 hpf, 3, 30 and 300 μmol/L, 60 embryos per group): not toxic
inhibition of recruitment of B cells into BAL [5, 12]: 71 ± 5%
inhibition of recruitment of T cells into BAL [5, 12]: 73 ± 13%
inhibition of recruitment of eosinophils into BAL [5, 12]: 80 ± 1%
inhibition of recruitment of neutrophils into BAL [5, 12]: 42 ± 15%
effect on influx of macrophages into BAL ([5]; 16 μmol/kg intranasal): not macrophages

Compound: C=C1/C(=C\C=C2/CCC[C@]3(C)[C@@H]([C@H](C)/C=C/[C@@H](O)C4CC4)CC[C@@H]23)C[C@@H](O)C[C@@H]1O [MC903, calcipotriol hydrate]
disease score (0-12, Table 3) [4, 13]: 9.4 ± 0.1
increase of the ear thickness as compared to control [4, 13]: 3.1 ± 0.1 fold

Compound: C[C@@H]1C[C@H]2[C@@H]3CCC4=CC(=O)C=C[C@]4(C)[C@@]3(F)[C@@H](O)C[C@]2(C)[C@@]1(O)C(=O)CO [dexamethasone]
inhibition of MC903-induced ear thickening [4, 14]: 96 ± 2%
inhibition of disease score [4, 14]: 97 ± 2%

Compound: GRRKRKWLRRIGKGVKIIGGAALDHL-NH2 [NRC-03]
toxicity in zebrafish embryos (positive control) ([9]; 6 μmol/L, exposure 24 h): acutely toxic

Compound: H-ILRWSKKVPCVS [JM#1]
fold increase of antiviral (anti-HIV-1) activity over WSC02 [3]: 9 fold

Compound: H-IVRWSKKFPCVS [JM#7]
fold increase of antiviral (anti-HIV-1) activity over WSC02 [3]: about 2 fold

Compound: H-IVRWSKKVPCVS [WSC02]
visible or behavioral adverse effects [6]: did not observe visible or behavioral adverse effects

IC50 [8]: 3.24 ± 0.62 µM
Compound: H-LVRYTKKVPQVSTPTL [EPI-X4]
visible or behavioral adverse effects [6]: did not observe visible or behavioral adverse effects
effect on CXCL12-induced Ca2+ mobilization ([1]; at the tested concentrations): almost inactive
inhibition of recruitment of B cells into BAL [5, 12]: 54 ± 9%
inhibition of recruitment of T cells into BAL [5, 12]: 61 ± 8%
inhibition of recruitment of eosinophils into BAL [5, 12]: 76 ± 7%
inhibition of recruitment of neutrophils into BAL [5, 12]: 63 ± 7%
effect on influx of macrophages into BAL ([5]; 16 μmol/kg intranasal): not macrophages

Reference: article PMC8463264 (Acta Pharmaceutica Sinica. B, 2020)
